Test results: ChEMBL document CHEMBL4680100, “Revisiting the SAR of the Antischistosomal Aryl Hydantoin (Ro 13-3978)” (J Med Chem, 2016); call rule not given here
≈ marks a conversion by molar mass, not a printed value.

Key:
Schistosoma mansoni [1] = test: Antischistosomal activity against Schistosoma mansoni infected in mouse assessed as effective dose causing reduction in worm burden; type: functional
Albumin = Albumin (Homo sapiens, UniProt P02768); test: Protein binding in immobilized human serum albumin by HPLC analysis; type: ADME; conditions: isolated protein
In short: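 Binding estimated from gradient HPLC retention on a human albumin column, correlated against standard compounds of known protein binding.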

[2] = Intrinsic clearance in mouse liver microsome in presence of NADPH-regenerating system incubated over 60 mins by LC-MS analysis; conditions: microsomes, 1 h
[3] = Kinetic solubility of the compound in 0.01 M HCl at pH 2 by nephelometry; type: physicochemical; conditions: read-out: Kinetic_solubility
L6 = test: Cytotoxicity against rat L6 cells assessed as reduction in cell viability at up to 30 uM; type: cell-based
[4] = Tmax in male Swiss mouse at 100 mg/kg, po administered via gavage measured upto 48 hrs postdose by LC-MS analysis; type: ADME, organism-based; conditions: in vivo
In short: (§1)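 Nonfasted male Swiss outbred mice (25–33 g, 7 per compound, fed ad libitum) were gavaged once at 10 mL/kg. Vehicle was 7% v/v Tween 80, 3% v/v ethanol in water, dosed within 1 h of preparation. Blood was drawn 0.25–48 h postdose (n = 2 per time point) into heparin with stabilizer, and plasma was quantified by LCMS. Noncompartmental analysis.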

Schistosoma mansoni [5] = test: Antischistosomal activity against Schistosoma mansoni infected in NMRI mouse assessed as reduction in total worm burden at 100 mg/kg, po administered as single dose starting on day 49 post-infection and measured at 28 days post treatment relative to control; type: functional; set-up: scale not given: the % may be the effect or the level left; conditions: time 28 day
In short: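 S. mansoni-infected NMRI mice treated on day 49 post-infection with a single oral dose, dissolved or suspended in 7% v/v Tween 80, 3% v/v ethanol (10 mL/kg), five mice per group. Sacrificed and dissected 28 d post-treatment; worms counted to give total worm burden reduction versus untreated controls. Kruskal–Wallis test on medians, treatment versus control.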

[6] = Cmax in male Swiss mouse at 100 mg/kg, po administered via gavage measured upto 48 hrs postdose by LC-MS analysis; type: ADME, organism-based; set-up: route oral, dose 100 mg/kg, time <=48; conditions: in vivo; in short: as §1
[7] = Kinetic solubility of compound at pH 6.5 phosphate buffer by nephelometry; type: physicochemical; conditions: read-out: Kinetic_solubility
[8] = Intrinsic clearance in human liver microsome in presence of NADPH-regenerating system incubated over 60 mins by LC-MS analysis; conditions: microsomes, 1 h
Androgen receptor [9] = molecular target: T1, Androgen receptor (Homo sapiens, UniProt P10275)
T1 sequence (P10275 whole entry): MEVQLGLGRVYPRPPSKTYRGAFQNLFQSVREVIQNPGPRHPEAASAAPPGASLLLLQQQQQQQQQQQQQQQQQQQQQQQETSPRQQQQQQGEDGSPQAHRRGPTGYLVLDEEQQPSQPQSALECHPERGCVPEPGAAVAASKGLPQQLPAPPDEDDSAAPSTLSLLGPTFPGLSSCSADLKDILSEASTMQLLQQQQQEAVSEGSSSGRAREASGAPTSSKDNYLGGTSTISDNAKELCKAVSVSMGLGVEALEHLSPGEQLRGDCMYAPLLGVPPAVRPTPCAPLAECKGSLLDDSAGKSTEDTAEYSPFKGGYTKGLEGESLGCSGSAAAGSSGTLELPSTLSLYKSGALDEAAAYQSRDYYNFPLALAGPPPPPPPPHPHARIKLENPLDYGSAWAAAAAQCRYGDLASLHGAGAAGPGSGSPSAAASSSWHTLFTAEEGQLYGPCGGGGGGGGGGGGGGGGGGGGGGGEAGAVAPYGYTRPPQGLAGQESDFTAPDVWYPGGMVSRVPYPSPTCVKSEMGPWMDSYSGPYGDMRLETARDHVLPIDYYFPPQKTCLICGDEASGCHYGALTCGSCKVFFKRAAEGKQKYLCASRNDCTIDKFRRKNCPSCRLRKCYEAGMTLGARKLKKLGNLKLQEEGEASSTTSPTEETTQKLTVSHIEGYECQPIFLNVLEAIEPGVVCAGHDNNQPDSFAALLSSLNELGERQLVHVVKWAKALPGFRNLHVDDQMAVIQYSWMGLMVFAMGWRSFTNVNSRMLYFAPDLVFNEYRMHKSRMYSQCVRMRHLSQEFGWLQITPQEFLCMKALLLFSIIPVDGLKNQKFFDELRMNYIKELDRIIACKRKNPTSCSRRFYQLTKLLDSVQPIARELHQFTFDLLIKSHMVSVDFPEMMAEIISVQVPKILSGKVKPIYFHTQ

[10] = AUC (0 to last) in male Swiss mouse at 100 mg/kg, po administered via gavage measured upto 48 hrs postdose by LC-MS analysis; type: ADME, organism-based; set-up: route oral, dose 100 mg/kg, time <=48; conditions: in vivo
[11] = Octanol/water partition coefficient, logD of the compound at pH 7.4 by HPLC analysis
Androgen receptor [12] = molecular target: T1, Androgen receptor; conditions: lapc4
Schistosoma mansoni [13] = test: Antischistosomal activity against adult Schistosoma mansoni cercariae infected in mouse assessed as effective dose causing reduction in worm burden; type: functional
Schistosoma mansoni [14] = test: Antischistosomal activity against juvenile Schistosoma mansoni cercariae infected in mouse assessed as effective dose causing reduction in worm burden; type: functional

Albumin, sequence (P02768 whole entry): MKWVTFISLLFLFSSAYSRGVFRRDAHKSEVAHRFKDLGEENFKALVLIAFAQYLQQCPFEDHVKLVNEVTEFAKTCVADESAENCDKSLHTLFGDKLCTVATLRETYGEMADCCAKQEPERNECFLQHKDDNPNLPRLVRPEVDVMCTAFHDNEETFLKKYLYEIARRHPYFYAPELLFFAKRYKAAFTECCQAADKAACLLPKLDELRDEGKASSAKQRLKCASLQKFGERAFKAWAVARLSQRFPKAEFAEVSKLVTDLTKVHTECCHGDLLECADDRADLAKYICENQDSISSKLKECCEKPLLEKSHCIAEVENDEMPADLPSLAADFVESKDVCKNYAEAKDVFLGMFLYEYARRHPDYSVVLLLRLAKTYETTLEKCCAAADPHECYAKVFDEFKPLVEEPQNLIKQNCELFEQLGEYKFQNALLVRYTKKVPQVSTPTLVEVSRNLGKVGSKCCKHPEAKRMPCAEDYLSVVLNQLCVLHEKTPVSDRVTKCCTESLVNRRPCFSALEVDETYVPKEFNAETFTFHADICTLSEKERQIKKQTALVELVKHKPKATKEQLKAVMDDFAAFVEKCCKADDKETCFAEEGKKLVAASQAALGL

SMILES | ED50 (Schistosoma mansoni [1]) [mg/kg] | PPB (Albumin) [%] | CLH [2] [µL/min/mg] | solubility kinetic [3] [µg/mL] | Activity (L6) | Tmax [4] [h] | Activity (Schistosoma mansoni [5]) [%] | Cmax [6] [µM] | solubility kinetic [7] [µg/mL] | CLH [8] [µL/min/mg] | IC50 (Androgen receptor [9]) [µM] | AUClast [10] [µM·h] | logD [11] | IC50 (Androgen receptor [12]) | ED50 (Schistosoma mansoni [13]) [mg/kg] | ED50 (Schistosoma mansoni [14]) [mg/kg]
COC(=O)C(C)(C)NC(=O)Nc1ccc(F)c(C(F)(F)F)c1 | 62 |  |  |  |  |  |  |  |  |  |  |  |  |  |  | 
CN(C)C(=O)c1cc(N2C(=O)NC(C)(C)C2=O)ccc1F |  | 5.9 | < 7 | > 100 | Non-Toxic | 1 | 30 | 488 | > 100 | < 7 | 9.1 | 1360 | 0.9 |  |  | 
O=C1NC2(CCCC2)C(=O)N1c1ccc(F)c(C(F)(F)F)c1 |  | 70.4 | 93 | 50 (≈ 158 µM) | Non-Toxic | 1 | 61 | 15 | 50 (≈ 158 µM) | 33 | 0.99 | 106 | 3.2 |  |  | 
CC1(C)C(=O)N(c2ccc(F)c(C(F)(F)F)c2)C(=O)N1CC(N)=O |  | 20.3 | < 7 | 50 (≈ 144 µM) | Non-Toxic |  | 25 |  | 50 (≈ 144 µM) | < 7 |  |  | 2.2 | Not Active |  | 
CC1(C)NC(=O)N(c2ccc(F)c(C(F)(F)F)c2)C1=O |  | 52.1 | < 7 | > 100 | Non-Toxic |  | 95 | 124 | > 100 | 8 | 4.4 | 2740 | 2.7 |  | 15 | 140
CN1C(=O)N(c2ccc(F)c(C(F)(F)F)c2)C(=O)C1(C)C |  | 40.9 | 65 | 50 (≈ 164 µM) | Non-Toxic | 1 | 93 |  | 50 (≈ 164 µM) | 16 | 1.3 |  | 3.2 |  |  | 
CCN1C(=O)N(c2ccc(F)c(C(F)(F)F)c2)C(=O)C1(C)C |  | 49.3 | 32 | 50 (≈ 157 µM) | Non-Toxic | 1 | 98 | 11.1 | 25 (≈ 78.5 µM) | 30 | 0.14 | 103 | 3.5 |  |  | 
CC1(C)C(=O)N(c2ccc(F)c(C(F)(F)F)c2)C(=O)N1CCc1ccccc1 |  | 96.2 | 740 | 12.5 (≈ 31.7 µM) | Non-Toxic |  | 54 |  | 25 (≈ 63.4 µM) | > 870 | 2.4 |  | 4.6 |  |  | 
Cc1ccc(N2C(=O)NC(C)(C)C2=O)cc1C(F)(F)F |  | 64.8 | 16 | > 100 | Non-Toxic |  | 4.8 |  | > 100 | < 7 | > 10 |  | 2.8 |  |  | 
CC1(C)NC(=O)N(c2ccnc(C(F)(F)F)c2)C1=O |  | 22.7 | < 7 | > 100 | Non-Toxic | 7 | 100 | 155 | > 100 | < 7 | 4.5 | 6480 | 1.9 |  |  | 
CC1(C)CC(=O)N(c2ccc(F)c(C(F)(F)F)c2)C(=O)N1 |  | 15 | < 7 | 25 (≈ 82.2 µM) | Non-Toxic |  | 51 |  | 25 (≈ 82.2 µM) | < 7 | > 10 |  | 2.4 |  |  | 
CC1(C)CC(=O)N(c2ccc(F)c(C(F)(F)F)c2)C1=O |  | 42.5 | 10 | 12.5 (≈ 43.2 µM) | Non-Toxic |  | 42 |  | 12.5 (≈ 43.2 µM) | 11 | 0.91 |  | 3.4 |  |  | 
CC1(C)NC(=O)N(c2cnccn2)C1=O |  | 5.8 | < 7 | > 100 | Non-Toxic |  | 42 |  | > 100 | < 7 | > 10 |  | 0.3 |  |  | 
CC1(C)NC(=O)N(c2ccc(F)c(C(F)F)c2)C1=O |  | 20.4 | < 7 | > 100 | Non-Toxic | 3 | 94 | 112 | > 100 | < 7 | ≥ 10 | 3190 | 2.2 |  |  | 
CC(C)(NC(=O)Nc1ccc(F)c(C(F)(F)F)c1)C(=O)O |  | 94.3 | < 7 | 25 (≈ 81.1 µM) | Non-Toxic |  | 67 |  | > 100 | < 7 | 3.1 |  | 1.1 |  |  | 
